Laboratory results taken from PubChem BioAssay.
The list shows a part of the results. Unmarked numbers belong to inactive results. Active and inactive are the calls of the source.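 How the source made its calls, unless noted: active means mean activation across triplicate tests above the threshold derived from the earlier primary screen (cut at about 5.5% in these data); inactive means the rest.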

Legend:
[1] = molecular target: Oxysterols receptor LXR-beta (Homo sapiens) (UniProt P55055); test: LXR agonists, Gal4 luciferase reporter, confirmation, counter-screen for hcDAF-12 agonist project, cell-based, luminescence, HEK293, H. contortus campaign (AID 743027;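 active means mean percent activation of the reporter above a cutoff set as the average over tested compounds plus their standard deviation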); settings: HEK293 Gal4-LXR tk-luc reporter, 24 h, at 6.8 µM, active compounds read high, normalized: DMSO 0%, positive control 100%
Chain of Oxysterols receptor LXR-beta (Homo sapiens) (P55055 whole entry, looked up, the tested form may be a part): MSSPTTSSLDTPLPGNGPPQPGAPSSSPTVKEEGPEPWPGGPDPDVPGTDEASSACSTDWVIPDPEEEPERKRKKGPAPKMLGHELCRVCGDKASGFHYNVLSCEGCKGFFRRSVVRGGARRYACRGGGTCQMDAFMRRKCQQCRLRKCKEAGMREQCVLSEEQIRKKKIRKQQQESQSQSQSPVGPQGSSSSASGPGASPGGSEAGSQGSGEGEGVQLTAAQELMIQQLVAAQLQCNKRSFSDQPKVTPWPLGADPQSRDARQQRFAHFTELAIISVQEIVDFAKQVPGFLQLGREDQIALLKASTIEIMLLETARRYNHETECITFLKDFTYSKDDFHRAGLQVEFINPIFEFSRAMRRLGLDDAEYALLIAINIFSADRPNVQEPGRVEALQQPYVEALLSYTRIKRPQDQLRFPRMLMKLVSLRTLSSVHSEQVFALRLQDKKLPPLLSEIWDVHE
How it was run: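 material = Gal4-LXR and tk-luc reporter transfected HEK293 cells | benchmarks = DMSO low control, positive-control high control | compound dosing = one nominal 6.8 µM dose, 0.68% DMSO | repeats = three replicates per compound | times = 24 h compound exposure at 37 °C, 5% CO2 | detection = One-Glo luciferase luminescence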

[2] = tested on: Nuclear hormone receptor DAF-12 (Haemonchus contortus); test: H. contortus DAF-12 receptor agonists, confirmation, cell-based, luminescence, HEK293, lit1-tk-luc, triplicate (AID 743032); settings: HEK293 hcDAF-12 lit1-tk-luc reporter, at 6.8 µM, active compounds read high, % of Δ7-dafachronic acid response;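 further: 0% = DMSO only wells and 100% = 3 µM Δ7-dafachronic acid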
[3] = tested on: DAF-12 nuclear receptor (Heterodera glycines), GAL4-LBD fusion; test: H. glycines DAF-12 receptor agonists, confirmation, cell-based, luminescence, HEK293, GAL4-LBD fusion (AID 743050;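 active means mean activation over triplicate wells above the hit cutoff derived from the earlier primary screen, cut at about 11% in these data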;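 further: 0% = DMSO low control and 100% = 2 mM sodium butyrate high control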); settings: HEK293 GAL4-hgDAF12 luciferase reporter, agonist mode; at 6.8 µM; active compounds read high; percent of butyrate response
[4] = molecular target: Oxysterols receptor LXR-beta (Homo sapiens) (UniProt P55055); test: LXR agonists, Gal4 luciferase reporter, confirmation, counter-screen for hgDAF-12 agonist project, cell-based, luminescence, HEK293, H. glycines campaign (AID 743051;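 active means mean activation of the triplicate above a set limit carried over from the primary screen, none filed active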); settings: 24 h, at 6.8 µM, active compounds read high
How it was run: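 System: Gal4-LXR luciferase reporter HEK293 cells / Compound: single nominal test compound dose of 6.8 µM / Times: 24 h exposure, 37 °C / Technique: One-Glo luminescence after 15 min / Read-out basis: % activation versus DMSO and positive controls / Benchmarks: DMSO low control, 0.68% final / Replication: n 3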

Structure (SMILES) | activation [1] | activation [2] | activation [3] | activation [4]
O=C(c1cnn(-c2ccc(Cl)cc2)c1)c1ccccc1O | 1.48% | 7.41% (active) | 12.9% (active) | 0.81%
CCOC(=O)c1cn[nH]c1NC(=S)Nc1ccccc1 | 1.51% | 4.78% | 15.6% (active) | 1.01%
NC(=O)c1ccccc1N=Cc1ccc2ccccc2c1 | 0.6% | 5.79% (active) | 15.7% (active) | 0.4%
Cc1ccc(-n2cc3ccc([N+](=O)[O-])cc3n2)cc1 | 2.14% | 6.7% (active) | 22.6% (active) | 0.97%
Cc1cccc(/C(N)=N/OC(=O)c2ccccc2Cl)c1 | 2.08% | 15.3% (active) | 21.4% (active) | 1.18%
Brc1ccccc1C1N=C(c2ccccc2)NO1 (stereo unspecified) | 1.08% | 11.3% (active) | 19.6% (active) | 0.87%
c1cnc(N2CCN(c3ccc4ccccc4n3)CC2)nc1 | 0.85% | 5.39% | 16.9% (active) | 0.78%
Cc1ccnc(NC(=O)CCNS(=O)(=O)c2ccc(C)c(C)c2)c1 | 1.16% | 5.73% (active) | 17.9% (active) | 0.55%
COc1ccc2nc(-c3ccccn3)ccc2c1 | 1.86% | 11.8% (active) | 16.7% (active) | 1.05%
Cc1ccc(SCCSc2ncccn2)cc1 | 1.19% | 7.13% (active) | 14.6% (active) | 0.89%
Oc1cccc2ccc(/C=C/c3ccc(Br)s3)nc12 | 1.05% | 13.8% (active) | 15.8% (active) | 0.56%
Cc1cc(N=Nc2ccc3ccccc3c2)ccc1O | 1.85% | 8.43% (active) | 24.5% (active) | 1.16%
Cn1c(=NC(=O)C2CC2)sc2cc(F)cc(F)c21 | -0.11% | 5.5% | 5.29% | 0.25%
COc1ccc(C2=NN(C(=O)c3ccccc3C(=O)O)C(c3ccccc3O)C2)cc1 (stereo unspecified) | 0.16% | 2.72% | 4.93% | 0.19%
